Test results published in ChEMBL document CHEMBL5370663, “Neurite Outgrowth-Inducing Drimane-Type Sesquiterpenoids Isolated from Cultures of the Polypore Abundisporus violaceus MUCL 56355” (J Nat Prod, 2023).
Active and inactive are the calls of the source. The calls are words filed in the database; no cut-off is given here.

Legend:
Bacillus subtilis = experiment: Antibacterial activity against Bacillus subtilis DSM 10 assessed as bacterial growth inhibition at 66.7 to 0.52 microg/ml incubated overnight by serial dilution assay; type: functional, organism-based; conditions: dose 66.7-0.52 µg/ml
Summary of the method: (§1)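 Broth microdilution MIC. Compounds diluted in methanol across 66.7–0.52 μg/mL; incubated overnight. MIC is the lowest concentration with no visible growth of the test strain. Positive controls were ciprofloxacin, kanamycin, gentamycin and oxytetracycline for bacteria and nystatin for fungi.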

L929 = experiment: Cytotoxicity against mouse L929 cells incubated for 5 days by MTT assay; type: toxicity, cell-based; conditions: l929, 120 h, time 5 day
Summary of the method: (§2)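 MTT viability test in 96-well plates on KB3.1 (human endocervical adenocarcinoma) and L929 (mouse fibroblast) lines, reported as IC50; epothilone B positive control.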

Wickerhamomyces anomalus = experiment: Antifungal activity against Pichia anomala DSM 6766 assessed as fungal growth inhibition at 66.7 to 0.52 microg/ml incubated overnight by serial dilution assay; type: functional, organism-based; conditions: dose 66.7-0.52 µg/ml; summary of the method: as §1
Candida albicans = experiment: Antifungal activity against Candida albicans DSM 1665 assessed as fungal growth inhibition at 66.7 to 0.52 microg/ml incubated overnight by serial dilution assay; type: functional, organism-based; conditions: dose 66.7-0.52 µg/ml; summary of the method: as §1
Mucor hiemalis = experiment: Antifungal activity against Mucor hiemalis DSM 2656 assessed as fungal growth inhibition at 66.7 to 0.52 microg/mlincubated overnight by serial dilution assay; type: functional, organism-based; conditions: dose 66.7-0.52 µg/ml; summary of the method: as §1
Rhodotorula glutinis = experiment: Antifungal activity against Rhodotorula glutinis DSM 10134 assessed as fungal growth inhibition at 66.7 to 0.52 microg/ml incubated overnight by serial dilution assay; type: functional, organism-based; conditions: dose 66.7-0.52 µg/ml; summary of the method: as §1
Staphylococcus aureus = experiment: Antibacterial activity against Staphylococcus aureus DSM 346 assessed as bacterial growth inhibition at 66.7 to 0.52 microg/ml incubated overnight by serial dilution assay; type: functional, organism-based; conditions: dose 66.7-0.52 µg/ml; summary of the method: as §1
Acinetobacter baumannii = experiment: Antibacterial activity against Acinetobacter baumannii DSM 30008 assessed as bacterial growth inhibition at 66.7 to 0.52 microg/ml incubated overnight by serial dilution assay; type: functional, organism-based; conditions: dose 66.7-0.52 µg/ml; summary of the method: as §1
Escherichia coli = experiment: Antibacterial activity against Escherichia coli DSM 1116 assessed as bacterial growth inhibition at 66.7 to 0.52 microg/ml incubated overnight by serial dilution assay; type: functional, organism-based; conditions: dose 66.7-0.52 µg/ml; summary of the method: as §1
Pseudomonas aeruginosa = experiment: Antibacterial activity against Pseudomonas aeruginosa PA14 assessed as bacterial growth inhibition at 66.7 to 0.52 microg/ml incubated overnight by serial dilution assay; type: functional, organism-based; conditions: dose 66.7-0.52 µg/ml; summary of the method: as §1
KB 3-1 = experiment: Cytotoxicity against human KB-3-1 cells incubated for 5 days by MTT assay; type: toxicity, cell-based; conditions: kb 3-1, 120 h, time 5 day; summary of the method: as §2
[1] = test system: Chromobacterium violaceum; experiment: Antibacterial activity against Chromobacterium violaceum DSM 30191 assessed as bacterial growth inhibition at 66.7 to 0.52 microg/ml incubated overnight by serial dilution assay; type: functional, organism-based; conditions: dose 66.7-0.52 µg/ml; summary of the method: as §1
[2] = test system: Schizosaccharomyces pombe; experiment: Antifungal activity against Schizosaccharomyces pombe DSM 70572 assessed as fungal growth inhibition at 66.7 to 0.52 microg/ml incubated overnight by serial dilution assay; type: functional, organism-based; conditions: dose 66.7-0.52 µg/ml; summary of the method: as §1
[3] = test system: Mycolicibacterium smegmatis; experiment: Antibacterial activity against Mycobacterium smegmatis ATCC 700084 assessed as bacterial growth inhibition at 66.7 to 0.52 microg/ml incubated overnight by serial dilution assay; type: functional, organism-based; conditions: dose 66.7-0.52 µg/ml; summary of the method: as §1
PC-12 = experiment: Induction of neurite outgrowth in NGF-treated rat PC12 cells at 5 ug/mL measured after 48 hrs by phase contrast microscopy; type: functional, cell-based; conditions: dose 5.0 µg/ml
Summary of the method: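 PC-12 cells grown in RPMI-1640 with 10% heat-inactivated horse serum, 5% FBS and 2 mM L-glutamine. Seeded at 1.5 × 10^4 cells/well on collagen IV and allowed to attach 6 h at 37 °C, 7.5% CO2. Medium then switched to differentiation medium (1% horse serum) with compound at 5 μg/mL plus NGF 5 ng/mL; DMSO control. Mean neurite length from phase-contrast live imaging at 48 h; five independent experiments, one-tailed t-test.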

| Compound | inhibition (Bacillus subtilis) | Activity (L929) | inhibition (Wickerhamomyces anomalus) | inhibition (Candida albicans) | inhibition (Mucor hiemalis) | inhibition (Rhodotorula glutinis) | inhibition (Staphylococcus aureus) | inhibition (Acinetobacter baumannii) | inhibition (Escherichia coli) | inhibition (Pseudomonas aeruginosa) | Activity (KB 3-1) | inhibition [1] | inhibition [2] | inhibition [3] | Activity (PC-12) |
| --- | --- | --- | --- | --- | --- | --- | --- | --- | --- | --- | --- | --- | --- | --- | --- |
| COC(=O)[C@H]1C(C(=O)O)=CC[C@@H]2[C@]1(C)CCC[C@@]2(C)C(=O)O | inactive | Non-Toxic | inactive | inactive | inactive | inactive | inactive | inactive | inactive | inactive | Non-Toxic | inactive | inactive | inactive |  |
| C[C@@]1(C(=O)O)CCC[C@]2(C)C3=C(COC3=O)C(=O)C[C@@H]12 | inactive | Non-Toxic | inactive | inactive | inactive | inactive | inactive | inactive | inactive | inactive | Non-Toxic | inactive | inactive | inactive |  |
| C[C@]12CCC[C@@](C)(C(=O)O)[C@@H]1CC=C1CO[C@H](O)[C@@H]12 | inactive | Non-Toxic | inactive | inactive | inactive | inactive | inactive | inactive | inactive | inactive | Non-Toxic | inactive | inactive | inactive | Active |
| C[C@@]12C=C(C(=O)O)[C@@H](O)C[C@H]1[C@](C)(C(=O)O)CCC2 | inactive | Non-Toxic | inactive | inactive | inactive | inactive | inactive | inactive | inactive | inactive | Non-Toxic | inactive | inactive | inactive | Active |
| C[C@@]12C=C(CO)[C@@H](O)C[C@H]1[C@](C)(C(=O)O)CCC2 | inactive | Non-Toxic | inactive | inactive | inactive | inactive | inactive | inactive | inactive | inactive | Non-Toxic | inactive | inactive | inactive | Active |
| C[C@]12CCC[C@@](C)(C(=O)O)[C@@H]1CC=C(CO)[C@H]2C=O | inactive | Non-Toxic | inactive | inactive | inactive | inactive | inactive | inactive | inactive | inactive | Non-Toxic | inactive | inactive | inactive | Active |
| C[C@@]1(C(=O)O)CCC[C@]2(C)c3cocc3C(=O)C[C@@H]12 | inactive | Non-Toxic | inactive | inactive | inactive | inactive | inactive | inactive | inactive | inactive | Non-Toxic | inactive | inactive | inactive | Active |
| C[C@@]12C=C(CO)C(=O)C[C@H]1[C@](C)(C(=O)O)CC[C@@H]2O | inactive | Non-Toxic | inactive | inactive | inactive | inactive | inactive | inactive | inactive | inactive | Non-Toxic | inactive | inactive | inactive | Active |
